From PMC4096895 (Organic & biomolecular chemistry, 2014)

Assays:
[1] = target: β-galactosidase (A. oryzae) (Aspergillus oryzae, UniProt Q2UCU3); test: Assay for the inhibited enzymatic substrate hydrolysis; assay type: biochemical; details: 50 mM acetate buffer pH 5.0, 30 °C
Amidine stability assay = assay type: physicochemical
Summary of the method: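 Test compound kept as a 0.168 M stock in nanopure water at ambient temperature, and aliquots were diluted into the incubation buffer. Samples were flash-frozen in liquid nitrogen and stored at −18°C until analysis. Quantification was by HPLC on a carbohydrate Na+ (8%) column at 80°C, with nanopure water as eluent at 0.4 mL/min and light-scattering detection.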

[2] = test system: β-galactosidase (A. oryzae); test: Assay for enzymatic substrate hydrolysis; assay type: biochemical, Aspergillus oryzae; details: 50 mM acetate buffer pH 5.0, 30 °C, no inhibitor
[3] = Water solubility under the kinetic assay conditions; assay type: physicochemical; details: under the used assay condition (50 mM acetate buffer pH 5)

Chain of β-galactosidase (A. oryzae) (Aspergillus oryzae, UniProt Q2UCU3) (Q2UCU3 19-1005): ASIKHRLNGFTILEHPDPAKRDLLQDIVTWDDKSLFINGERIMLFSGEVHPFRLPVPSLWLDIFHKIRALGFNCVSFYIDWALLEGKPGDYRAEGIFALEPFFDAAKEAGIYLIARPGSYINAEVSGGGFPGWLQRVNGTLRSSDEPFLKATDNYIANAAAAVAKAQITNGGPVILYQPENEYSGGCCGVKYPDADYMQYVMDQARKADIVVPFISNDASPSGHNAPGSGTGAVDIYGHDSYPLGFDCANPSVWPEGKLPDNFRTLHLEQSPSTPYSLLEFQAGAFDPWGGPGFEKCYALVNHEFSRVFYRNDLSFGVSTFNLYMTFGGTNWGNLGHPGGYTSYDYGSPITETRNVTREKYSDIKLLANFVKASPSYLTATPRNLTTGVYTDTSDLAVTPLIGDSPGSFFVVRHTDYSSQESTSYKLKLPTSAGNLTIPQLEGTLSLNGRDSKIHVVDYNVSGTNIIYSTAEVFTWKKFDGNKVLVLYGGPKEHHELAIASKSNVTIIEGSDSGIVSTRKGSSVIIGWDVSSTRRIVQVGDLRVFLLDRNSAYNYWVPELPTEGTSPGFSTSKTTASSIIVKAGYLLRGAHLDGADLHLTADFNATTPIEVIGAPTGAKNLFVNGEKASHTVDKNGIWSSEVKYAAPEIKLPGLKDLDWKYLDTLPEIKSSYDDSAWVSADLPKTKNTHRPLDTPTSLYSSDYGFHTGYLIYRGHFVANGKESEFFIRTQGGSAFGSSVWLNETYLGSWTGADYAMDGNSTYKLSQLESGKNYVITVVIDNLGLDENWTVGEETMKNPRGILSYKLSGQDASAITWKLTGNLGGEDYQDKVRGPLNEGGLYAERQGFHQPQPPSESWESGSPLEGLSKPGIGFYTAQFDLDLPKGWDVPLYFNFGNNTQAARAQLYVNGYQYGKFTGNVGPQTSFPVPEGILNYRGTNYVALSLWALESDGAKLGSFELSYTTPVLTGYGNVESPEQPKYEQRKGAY

Cc1ccc(CN=C2N[C@H](CO)[C@H](O)[C@H](O)[C@H]2O)cc1 [1d, p-methylbenzyl-D-galactonoamidine]
Ki ([1]; substrate 2a): 23.3 nM | Ki ([1]; substrate 2b): 14.1 nM | Ki ([1]; substrate 2c): 13.3 nM | Ki ([1]; substrate 2e): 16.5 nM | Ki ([1]; substrate 2f): 24.6 nM | Ki ([1]; substrate 2g): 55.7 nM | Ki ([1]; substrate 2i): 11.5 nM | Ki ([1]; substrate 2k): 8 nM | Ki ([1]; substrate 2h): 15.1 nM | Ki ([1]; substrate 2d): 11.6 nM | stability (Amidine stability assay; 5 mM CAPS buffer at pH 10.5 and 0°C, preliminary results): sufficient stability | stability (Amidine stability assay; 5 mM TAPS buffer at pH 9 and 10°C, preliminary results): sufficient stability | stability (Amidine stability assay; 50 mM CAPS buffer at pH 10.5 and 72°C): insufficient stability | stability (HPLC) (Amidine stability assay; acetate buffer at 30°C, same amount of time (3h)): no evidence for compound decomposition | time found stable (Amidine stability assay; nanopure water at 30, 50 or 72°C): ≥ 3 h

OCC1NC(=NCc2cccc(F)c2)C(O)C(O)C1O [1f, 3-fluorobenzyl-D-galactonoamidine]
Ki ([1]; substrate 2a): 16.4 nM | Ki ([1]; substrate 2b): 22.3 nM | Ki ([1]; substrate 2c): 18.1 nM | Ki ([1]; substrate 2e): 14.2 nM | Ki ([1]; substrate 2f): 30.3 nM | Ki ([1]; substrate 2g): 58.1 nM | Ki ([1]; substrate 2i): 13.7 nM | Ki ([1]; substrate 2k): 20.3 nM | Ki ([1]; substrate 2h): 22.8 nM | Ki ([1]; substrate 2d): 13.3 nM

O=[N+]([O-])c1ccccc1O[C@@H]1O[C@H](CO)[C@H](O)[C@H](O)[C@H]1O [2a, 2-nitrophenyl-β-D-galactopyranoside, reference compound]
Km [2]: 1270 µM | kcat [2]: 76.5 s⁻¹

Cc1ccc(O[C@@H]2O[C@H](CO)[C@H](O)[C@H](O)[C@H]2O)c([N+](=O)[O-])c1 [2b, 4-Methyl-2-nitrophenyl-β-D-galactopyranoside]
Km [2]: 1490 µM | kcat [2]: 80.13 s⁻¹

O=[N+]([O-])c1cc(F)ccc1O[C@@H]1O[C@H](CO)[C@H](O)[C@H](O)[C@H]1O [2c, 4-Fluoro-2-nitrophenyl-β-D-galactopyranoside]
Km [2]: 1240 µM | kcat [2]: 77.63 s⁻¹

O=[N+]([O-])c1cc(Cl)ccc1O[C@@H]1O[C@H](CO)[C@H](O)[C@H](O)[C@H]1O [2d, 4-Chloro-2-nitrophenyl-β-D-galactopyranoside]
Km [2]: 960 µM | kcat [2]: 68.97 s⁻¹

O=[N+]([O-])c1cc(Br)ccc1O[C@@H]1O[C@H](CO)[C@H](O)[C@H](O)[C@H]1O [2e, 4-Bromo-2-nitrophenyl-β-D-galactopyranoside]
Km [2]: 1100 µM | kcat [2]: 64.7 s⁻¹

O=[N+]([O-])c1ccc(F)cc1O[C@@H]1O[C@H](CO)[C@H](O)[C@H](O)[C@H]1O [2f, 5-Fluoro-2-nitrophenyl-β-D-galactopyranoside]
Km [2]: 1780 µM | kcat [2]: 64.77 s⁻¹

Cc1ccc([N+](=O)[O-])c(O[C@@H]2O[C@H](CO)[C@H](O)[C@H](O)[C@H]2O)c1 [2g, 5-Methyl-2-nitrophenyl-β-D-galactopyranoside]
Km [2]: 4270 µM | kcat [2]: 70.15 s⁻¹

O=[N+]([O-])c1ccc(O[C@@H]2O[C@H](CO)[C@H](O)[C@H](O)[C@H]2O)cc1 [2h, 4-nitrophenyl-β-D-galactopyranoside, reference compound]
Km [2]: 840 µM | kcat [2]: 53.97 s⁻¹

O=[N+]([O-])c1ccc(O[C@@H]2O[C@H](CO)[C@H](O)[C@H](O)[C@H]2O)c(F)c1 [2i, 2-Fluoro-4-nitrophenyl-β-D-galactopyranoside]
Km [2]: 920 µM | kcat [2]: 61.17 s⁻¹

O=[N+]([O-])c1ccc(O[C@@H]2O[C@H](CO)[C@H](O)[C@H](O)[C@H]2O)c(Cl)c1 [2k, 2-Chloro-4-nitrophenyl-β-D-galactopyranoside]
Km [2]: 700 µM | kcat [2]: 39.68 s⁻¹

COc1ccc(O[C@@H]2O[C@H](CO)[C@H](O)[C@H](O)[C@H]2O)c([N+](=O)[O-])c1 [2p, 4-Methoxy-2-nitrophenyl-β-D-galactopyranoside]
water solubility [3]: surprising low water solubility
